Results published in ChEMBL document CHEMBL1781989, “Novel β-carboline-tripeptide conjugates attenuate mesenteric ischemia/reperfusion injury in the rat” (2011).
Active and inactive are the calls of the source. Non-standard residues stand in square brackets, D forms with d. Residues, ends and D or L forms follow the SMILES beside them. Tpi = O=C(O)[C@@H]1Cc2c([nH]c3ccccc23)CN1

Legend:
Mus musculus [1] = test: Analgesic activity in ICR mouse assessed as increase in pain threshold at 0.15 mmol/kg, ip after 120 mins by tail flick method (reference value: 8.09 +/- 13.28 %); type: functional
Mus musculus [2] = test: Analgesic activity in ICR mouse assessed as increase in pain threshold at 0.15 mmol/kg, ip after 150 mins by tail flick method (reference value: 9.02 +/- 12.19 %); type: functional
Mus musculus [3] = test: Analgesic activity in ICR mouse assessed as increase in pain threshold at 0.15 mmol/kg, ip after 90 mins by tail flick method (reference value: 7.53 +/- 11.54 %); type: functional
Mus musculus [4] = test: Analgesic activity in ICR mouse assessed as increase in pain threshold at 0.15 mmol/kg, ip after 30 mins by tail flick method (reference value: 5.03 +/- 10.26 %); type: functional
Mus musculus [5] = test: Analgesic activity in ICR mouse assessed as increase in pain threshold at 0.15 mmol/kg, ip after 60 mins by tail flick method (reference value: 7.45 +/- 8.03 %); type: functional
Mus musculus [6] = test: Analgesic activity in ICR mouse assessed as increase in pain threshold at 0.15 mmol/kg, ip after 180 mins by tail flick method (reference value: 8.75 +/- 9.73 %); type: functional
Mus musculus [7] = test: Analgesic activity in ICR mouse assessed as increase in pain threshold at 0.10 mmol/kg, po after 90 mins by tail flick method (reference value: 7.53 +/- 11.54 %); type: functional
Mus musculus [8] = test: Analgesic activity in ICR mouse assessed as increase in pain threshold at 0.15 mmol/kg, po after 90 mins by tail flick method (reference value: 7.53 +/- 11.54 %); type: functional
Mus musculus [9] = test: Antiinflammatory activity in po dosed ICR mouse assessed as inhibition of xylene-induced ear edema administered 30 mins before xylene challenge measured after 2 hrs; type: functional, organism-based
Method in brief: (§1)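 Male ICR mice (20 ± 2 g), randomised to test, vehicle (CMC) and aspirin (10 mg/kg oral) groups. Test agents given orally as CMC suspension. After 30 min, 0.03 mL xylene applied to both faces of the right ear, left ear as control. At 2 h mice were killed and 7 mm ear punches weighed. Edema is the right-minus-left weight, and inhibition is taken against vehicle.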

Mus musculus [10] = test: Analgesic activity in ICR mouse assessed as increase in pain threshold at 0.10 mmol/kg, po after 120 mins by tail flick method (reference value: 8.09 +/- 13.28 %); type: functional
Mus musculus [11] = test: Analgesic activity in ICR mouse assessed as increase in pain threshold at 0.05 mmol/kg, po after 90 mins by tail flick method (reference value: 7.53 +/- 11.54 %); type: functional
Mus musculus [12] = test: Antiinflammatory activity in ICR mouse assessed as inhibition of xylene-induced ear edema at 0.15 mmol/kg, po administered 30 mins before xylene challenge measured after 2 hrs relative to control; type: functional; method in brief: as §1
Mus musculus [13] = test: Analgesic activity in ICR mouse assessed as increase in pain threshold at 0.15 mmol/kg, po after 180 mins by tail flick method (reference value: 8.75 +/- 9.73 %); type: functional
Mus musculus [14] = test: Analgesic activity in ICR mouse assessed as increase in pain threshold at 0.05 mmol/kg, po after 60 mins by tail flick method (reference value: 7.45 +/- 8.03 %); type: functional
Mus musculus [15] = test: Analgesic activity in ICR mouse assessed as increase in pain threshold at 0.05 mmol/kg, po after 150 mins by tail flick method (reference value: 9.02 +/- 12.19 %); type: functional
Mus musculus [16] = test: Antiinflammatory activity in ICR mouse assessed as inhibition of xylene-induced ear edema at 0.05 mmol/kg, po administered 30 mins before xylene challenge measured after 2 hrs relative to control; type: functional; method in brief: as §1
Mus musculus [17] = test: Analgesic activity in ICR mouse assessed as increase in pain threshold at 0.05 mmol/kg, po after 120 mins by tail flick method (reference value: 8.09 +/- 13.28 %); type: functional
Mus musculus [18] = test: Analgesic activity in ICR mouse assessed as increase in pain threshold at 0.10 mmol/kg, po after 150 mins by tail flick method (reference value: 9.02 +/- 12.19 %); type: functional
Mus musculus [19] = test: Analgesic activity in ICR mouse assessed as increase in pain threshold at 0.10 mmol/kg, po after 60 mins by tail flick method (reference value: 7.45 +/- 8.03 %); type: functional
Mus musculus [20] = test: Analgesic activity in ICR mouse assessed as increase in pain threshold at 0.15 mmol/kg, po after 30 mins by tail flick method (reference value: 5.03 +/- 10.26 %); type: functional
Mus musculus [21] = test: Analgesic activity in ICR mouse assessed as increase in pain threshold at 0.05 mmol/kg, po after 30 mins by tail flick method (reference value: 5.03 +/- 10.26 %); type: functional
Mus musculus [22] = test: Analgesic activity in ICR mouse assessed as increase in pain threshold at 0.05 mmol/kg, po after 180 mins by tail flick method (reference value: 8.75 +/- 9.73 %); type: functional
Mus musculus [23] = test: Analgesic activity in ICR mouse assessed as increase in pain threshold at 0.15 mmol/kg, po after 150 mins by tail flick method (reference value: 9.02 +/- 12.19 %); type: functional
Mus musculus [24] = test: Analgesic activity in ICR mouse assessed as increase in pain threshold at 0.10 mmol/kg, po after 180 mins by tail flick method (reference value: 8.75 +/- 9.73 %); type: functional
Mus musculus [25] = test: Analgesic activity in ICR mouse assessed as increase in pain threshold at 0.10 mmol/kg, po after 30 mins by tail flick method (reference value: 5.03 +/- 10.26 %); type: functional
Mus musculus [26] = test: Antiinflammatory activity in ICR mouse assessed as inhibition of xylene-induced ear edema at 0.10 mmol/kg, po administered 30 mins before xylene challenge measured after 2 hrs relative to control; type: functional; method in brief: as §1
Mus musculus [27] = test: Analgesic activity in ICR mouse assessed as increase in pain threshold at 0.15 mmol/kg, po after 60 mins by tail flick method (reference value: 7.45 +/- 8.03 %); type: functional
Mus musculus [28] = test: Analgesic activity in ICR mouse assessed as increase in pain threshold at 0.15 mmol/kg, po after 120 mins by tail flick method (reference value: 8.09 +/- 13.28 %); type: functional
Rattus norvegicus [29] = test: Antioxidant activity in mesenteric ischemia/reperfusion injury Wistar rat model ileum assessed as decrease of malondialdehyde levels at 20 mg/kg, ip administered 15 mins before and 1 hr after initiation of reperfusion by Beuge's method; type: functional, organism-based; parameters: dose 20 mg/kg
Method in brief: (§2)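 Dosing 20 mg/kg ip 15 min before and 1 h after reperfusion onset. Intestinal MDA measured by the Beuge and Aust method as nmol/g tissue, and GSH by the Beutler method as µmol/g tissue.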

Rattus norvegicus [30] = test: Antioxidant activity in mesenteric ischemia/reperfusion injury Wistar rat model assessed as decrease of myeloperoxidase activity in intestinal tissue at 20 mg/kg, ip administered 15 mins before and 1 hr after initiation of reperfusion; type: functional, organism-based; parameters: dose 20 mg/kg
Rattus norvegicus [31] = test: Antiinflammatory activity in mesenteric ischemia/reperfusion injury Wistar rat model assessed as reduction of focal denudation of epithelium villi at 20 mg/kg, ip administered 15 mins before and 1 hr after initiation of reperfusion by hematoxylin-eosin staining; type: functional, organism-based; parameters: dose 20 mg/kg
Method in brief: (§3)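 Male Wistar rats (250–300 g) under pentobarbital (80 mg/kg ip) at 37 °C. Drug 20 mg/kg ip 15 min before reperfusion and 1 h into reperfusion, saline to other groups. Terminal ileum (10 mm) snap-frozen, cut at 4–5 µm by cryostat, stained with H&E, and viewed by light microscopy.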

Rattus norvegicus [32] = test: Antioxidant activity in mesenteric ischemia/reperfusion injury Wistar rat model ileum assessed as restoration of glutathione levels at 20 mg/kg, ip administered 15 mins before and 1 hr after initiation of reperfusion by Beutler's method; type: functional, organism-based; parameters: dose 20 mg/kg; method in brief: as §2
Rattus norvegicus [33] = test: Antiinflammatory activity in mesenteric ischemia/reperfusion injury Wistar rat model ileum assessed as reduction of mucosal damage at 20 mg/kg, ip administered 15 mins before and 1 hr after initiation of reperfusion by hematoxylin-eosin staining; type: functional, organism-based; parameters: dose 20 mg/kg; method in brief: as §3

Row | Structure (SMILES) | Activity (Mus musculus [7]) | Activity (Mus musculus [8]) | inhibition (Mus musculus [9]) | Activity (Mus musculus [10]) | Activity (Mus musculus [11]) | inhibition in vivo at 150 µmol/kg (Mus musculus [12]) | Activity (Mus musculus [13]) | Activity (Mus musculus [14]) | Activity (Mus musculus [15]) | inhibition in vivo at 50 µmol/kg (Mus musculus [16]) | Activity (Mus musculus [17]) | Activity (Mus musculus [18]) | Activity (Mus musculus [19]) | Activity (Mus musculus [20]) | Activity (Mus musculus [21]) | Activity (Mus musculus [22]) | Activity (Mus musculus [23]) | inhibition in vivo at 100 µmol/kg (Mus musculus [26]) | Activity (Mus musculus [27]) | Activity (Mus musculus [28]) | also measured
1 | CN1CC[C@]23c4c5ccc(O)c4O[C@H]2[C@@H](O)C=C[C@H]3[C@H]1C5 [MORPHINE] |  |  |  |  |  |  |  |  |  |  |  |  |  |  |  |  |  |  |  |  | Activity (Mus musculus [1]): 98.78%; Activity (Mus musculus [2]): 64.55%; Activity (Mus musculus [3]): 139.03%; Activity (Mus musculus [4]): 142.2%; Activity (Mus musculus [5]): 175.78%; Activity (Mus musculus [6]): 57.43%
2 | NCCCC[C@H](NC(=O)[C@@H]1Cc2c([nH]c3ccccc23)CN1)C(=O)N[C@@H](Cc1ccccc1)C(=O)N[C@@H](Cc1c[nH]c2ccccc12)C(=O)O (H-[Tpi]KFW-OH) | 38.33% | 54.39% | Dose-dependent effect | 23.08% | 23.58% | 55.2% | 25.69% | 26.54% | 15.43% | 28.3% | 18.99% | 21.39% | 34.48% | 44.27% | 11.55% | 9.06% | 29.04% | 45.4% | 52.22% | 41.28% | Activity (Mus musculus [24]): 14.38%; Activity (Mus musculus [25]): 32.32%
3 | O=C(O)[C@H](Cc1c[nH]c2ccccc12)NC(=O)[C@H](Cc1ccccc1)NC(=O)[C@H](Cc1ccc(O)cc1)NC(=O)[C@@H]1Cc2c([nH]c3ccccc23)CN1 (H-[Tpi]YFW-OH) |  | 43.23% | Dose-dependent effect |  |  | 50.9% | 20.94% |  |  | 16.2% |  |  |  | 35.75% |  |  | 28.87% | 32.9% | 41.18% | 30.25% | 
4 | CC(C)C[C@H](NC(=O)[C@@H]1Cc2c([nH]c3ccccc23)CN1)C(=O)N[C@@H](Cc1ccccc1)C(=O)N[C@@H](Cc1c[nH]c2ccccc12)C(=O)O (H-[Tpi]LFW-OH) | 32.73% | 44.67% | Dose-dependent effect | 25.45% | 20.65% | 60.7% | 18.86% | 23.45% | 8.23% | 38.7% | 17.97% | 22.13% | 37.65% | 48.25% | 29.22% | 7.46% | 25.46% | 49.6% | 59.37% | 34.55% | Activity (Rattus norvegicus [29]): Active; Activity (Rattus norvegicus [30]): Active; Activity (Rattus norvegicus [31]): Active; Activity (Rattus norvegicus [32]): Active; Activity (Rattus norvegicus [33]): Active; Activity (Mus musculus [24]): 13.42%; Activity (Mus musculus [25]): 35.41%
